Laboratory results taken from ChEMBL document CHEMBL4364329, “Prodrug Activation by a Viral Protease: Evaluating Combretastatin Peptide Hybrids To Selectively Target Infected Cells” (ACS Med Chem Lett, 2019).
Active and inactive are the calls of the source. The calls are words filed in the database; no cut-off is given here. Non-standard residues stand in square brackets, D forms with d. Residues, ends and D or L forms follow the SMILES beside them. ξ: configuration not given here. *: point of attachment. X1 = COc1ccc(/C=C\c2cc(OC)c(OC)c(OC)c2)cc1N*; 2Abz = Nc1ccccc1C(=O)O; ξNle = CCCCC(N)C(=O)O; Bz = O=C(c1ccccc1)*

Assays:
[1] = test system: HeLa; experiment: Cytotoxicity against human HeLa cells harboring Dengue virus serotype 2 NS2B-NS3 protease assessed as reduction in cell viability after 72 hrs by cell titer blue assay; type: functional, cell-based
Method in brief: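 DENV2 protease-expressing HeLa cells (DENV2proHeLa) were incubated with compound for 72 h. CC50 was determined from triplicate wells.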

[2] = target: Tubulin (Sus scrofa) (UniProt P02554+P02550); experiment: Inhibition of porcine tubulin polymerization at 10 uM preincubated at 37 degC for 30 mins followed by chilling to 0 degC and subsequent addition of GTP by microtiter plate based absorbance detection assay relative to control; type: protein assay
[3] = target: Genome polyprotein (dengue virus type 2) (UniProt P29990); experiment: Inhibition of Dengue virus serotype 2 NS2B-NS3 protease expressed in Escherichia coli BL21 lambda (DE3) cells at 250 uM preincubated with enzyme for 15 mins followed by 2-Abz-Nle-Lys-Arg-Arg-Ser-(3-NO2)-Tyr-NH2 FRET substrate addition measured for 15 mins by fluorescence analysis
[4] = test system: COc1ccc(/C=C\c2cc(OC)c(OC)c(OC)c2)cc1NC(=O)CNC(=O)CNC(=O)[C@H](CCCNC(=N)N)NC(=O)[C@H](CCCNC(=N)N)NC(=O)c1ccccc1; experiment: (§1) Substrate activity at Dengue virus serotype 2 NS2B-NS3 protease expressed in Escherichia coli BL21 lambda (DE3) cells assessed as Km for compound hydrolysis in TRIS buffer at pH 9 incubated for 10 mins at room temperature by Lineweaver-Burk plot analysis; type: ADME, dengue virus type 2
Method in brief: (§2)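 Recombinant DENV NS2B-NS3 protease at 1 μM incubated with substrate from 100 μM up to 1 mM in pH 9 buffer for 10 min at room temperature. Triplicate wells. Km, vmax and kcat were derived from a Lineweaver–Burk plot.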

[5] = test system: COc1ccc(/C=C\c2cc(OC)c(OC)c(OC)c2)cc1NC(=O)[C@H](C)NC(=O)[C@H](CCCNC(=N)N)NC(=O)[C@H](CCCNC(=N)N)NC(=O)c1ccccc1; experiment: as §1; type: ADME, dengue virus type 2; method in brief: as §2
[6] = test system: COc1ccc(/C=C\c2cc(OC)c(OC)c(OC)c2)cc1NC(=O)CNC(=O)[C@H](CCCNC(=N)N)NC(=O)[C@H](CCCCN)NC(=O)c1ccccc1; experiment: as §1; type: ADME, dengue virus type 2; method in brief: as §2
[7] = test system: CCCCC(NC(=O)c1ccccc1N)C(=O)N[C@@H](CCCCN)C(=O)N[C@@H](CCCNC(=N)N)C(=O)N[C@@H](CCCNC(=N)N)C(=O)N[C@@H](CO)C(=O)N[C@@H](Cc1ccc(O)cc1)C(N)=O; experiment: as §1; type: ADME, dengue virus type 2; method in brief: as §2
[8] = test system: COc1ccc(/C=C\c2cc(OC)c(OC)c(OC)c2)cc1NC(=O)CNC(=O)[C@H](CCCNC(=N)N)NC(=O)[C@H](CCCNC(=N)N)NC(=O)c1ccccc1; experiment: as §1; type: ADME, dengue virus type 2; method in brief: as §2

Chain of Tubulin (Sus scrofa) (P02550 whole entry, looked up): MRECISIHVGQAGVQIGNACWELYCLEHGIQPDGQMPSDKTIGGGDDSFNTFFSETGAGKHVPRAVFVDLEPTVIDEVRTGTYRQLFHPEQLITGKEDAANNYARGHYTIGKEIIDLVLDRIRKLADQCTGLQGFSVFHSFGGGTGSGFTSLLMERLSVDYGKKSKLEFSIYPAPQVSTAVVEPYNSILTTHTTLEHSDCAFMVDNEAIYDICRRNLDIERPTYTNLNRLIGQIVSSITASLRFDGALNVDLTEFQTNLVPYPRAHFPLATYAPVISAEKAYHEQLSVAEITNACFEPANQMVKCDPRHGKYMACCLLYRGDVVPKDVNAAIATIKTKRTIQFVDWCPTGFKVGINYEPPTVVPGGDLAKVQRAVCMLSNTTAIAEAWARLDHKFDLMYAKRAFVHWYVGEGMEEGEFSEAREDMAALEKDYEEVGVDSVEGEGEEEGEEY
Chain of Tubulin (Sus scrofa) (P02554 whole entry, looked up): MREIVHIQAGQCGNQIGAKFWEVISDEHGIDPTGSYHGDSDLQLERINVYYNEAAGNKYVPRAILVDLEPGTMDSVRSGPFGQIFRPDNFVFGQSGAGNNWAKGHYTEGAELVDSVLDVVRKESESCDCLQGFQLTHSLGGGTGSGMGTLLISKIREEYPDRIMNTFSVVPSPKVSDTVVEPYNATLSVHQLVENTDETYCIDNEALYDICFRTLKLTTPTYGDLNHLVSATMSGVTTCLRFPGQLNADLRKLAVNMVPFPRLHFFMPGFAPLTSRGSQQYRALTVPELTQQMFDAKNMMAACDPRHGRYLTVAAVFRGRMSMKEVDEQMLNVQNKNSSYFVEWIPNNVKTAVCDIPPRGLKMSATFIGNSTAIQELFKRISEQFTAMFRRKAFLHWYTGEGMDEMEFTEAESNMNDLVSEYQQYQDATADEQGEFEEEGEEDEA

| Compound | Activity [1] | inhibition [2] | other results |
| --- | --- | --- | --- |
| COc1ccc(/C=C\c2cc(OC)c(OC)c(OC)c2)cc1NC(=O)CCNC(=O)[C@H](CCCNC(=N)N)NC(=O)[C@H](CCCNC(=N)N)NC(=O)c1ccccc1 | Toxic | 3.4% | – |
| COc1ccc(/C=C\c2cc(OC)c(OC)c(OC)c2)cc1NC(=O)[C@H](CO)NC(=O)[C@H](CCCNC(=N)N)NC(=O)[C@H](CCCNC(=N)N)NC(=O)c1ccccc1 | Toxic | 1.9% | – |
| COc1ccc(/C=C\c2cc(OC)c(OC)c(OC)c2)cc1NC(=O)[C@H](C)NC(=O)[C@H](CCCNC(=N)N)NC(=O)[C@H](CCCCN)NC(=O)c1ccccc1 | – | -4.9% | – |
| N=C(N)NCCC[C@H](NC(=O)[C@H](CCCCN)NC(=O)c1ccccc1)C(=O)O (Bz-Lys-Arg-OH) | – | – | inhibition [3]: 12.2% |
| COc1ccc(/C=C\c2cc(OC)c(OC)c(OC)c2)cc1NC(=O)[C@H](C)N | – | 40.5% | – |
| CCCCC(NC(=O)c1ccccc1N)C(=O)N[C@@H](CCCCN)C(=O)N[C@@H](CCCNC(=N)N)C(=O)N[C@@H](CCCNC(=N)N)C(=O)N[C@@H](CO)C(=O)N[C@@H](Cc1ccc(O)cc1)C(N)=O (stereo partly drawn) (H-[2Abz][ξNle]KRRSY-NH2) | – | inactive | – |
| COc1ccc(/C=C\c2cc(OC)c(OC)c(OC)c2)cc1O | Toxic | 60.3% | – |
| COc1ccc(/C=C\c2cc(OC)c(OC)c(OC)c2)cc1NC(=O)CNC(=O)CNC(=O)[C@H](CCCNC(=N)N)NC(=O)[C@H](CCCNC(=N)N)NC(=O)c1ccccc1 (Bz-RRGG-X1) | Toxic | 13.4% | – |
| COc1ccc(/C=C\c2cc(OC)c(OC)c(OC)c2)cc1NC(=O)CNC(=O)[C@H](CCCNC(=N)N)NC(=O)[C@H](CCCCN)NC(=O)c1ccccc1 | Toxic | -5.7% | – |
| Genome polyprotein (Dengue virus 2 Thailand/16681/84) | – | – | Km [4]: 144 µM; Vmax [4]: 4.69 µM/min; kcat [4]: 0.0782 s⁻¹; Km [5]: 949 µM; Vmax [5]: 17 µM/min; kcat [5]: 0.284 s⁻¹; Km [6]: 173 µM; Vmax [6]: 2.14 µM/min; kcat [6]: 0.0357 s⁻¹; Km [7]: 182 µM; Vmax [7]: 10.1 µM/min; kcat [7]: 0.168 s⁻¹; Km [8]: 225 µM; Vmax [8]: 6.18 µM/min; kcat [8]: 0.103 s⁻¹ |
| COc1ccc(/C=C\c2cc(OC)c(OC)c(OC)c2)cc1NC(=O)[C@H](CO)NC(=O)[C@H](CCCNC(=N)N)NC(=O)[C@H](CCCCN)NC(=O)c1ccccc1 | – | -4.2% | – |
| COc1ccc(/C=C\c2cc(OC)c(OC)c(OC)c2)cc1NC(=O)CNC(=O)[C@H](CCCNC(=N)N)NC(=O)[C@H](CCCNC(=N)N)NC(=O)c1ccccc1 | Toxic | 26% | – |
| COc1ccc(/C=C\c2cc(OC)c(OC)c(OC)c2)cc1N | Toxic | 33.1% | – |
| COc1ccc(/C=C\c2cc(OC)c(OC)c(OC)c2)cc1NC(=O)CN | – | 61% | – |
| N=C(N)NCCC[C@H](NC(=O)[C@H](CCCNC(=N)N)NC(=O)c1ccccc1)C(=O)O (Bz-Arg-Arg-OH) | – | – | inhibition [3]: 35% |
| COc1ccc(/C=C\c2cc(OC)c(OC)c(OC)c2)cc1NC(=O)[C@H](C)NC(=O)[C@H](CCCNC(=N)N)NC(=O)[C@H](CCCNC(=N)N)NC(=O)c1ccccc1 | Toxic | 3.4% | – |
